Results taken from ChEMBL document CHEMBL1155909, “Discovery and stereoselective synthesis of the novel isochroman neurokinin-1 receptor antagonist 'CJ-17,493'” (Bioorg Med Chem, 2008).

Experiments:
[1] = Displacement of [3H]desmethoxyverapamil from L-type calcium channel
[2] = target: Sodium channel protein type 2 subunit alpha (Rattus norvegicus, UniProt P04775); experiment: Displacement of [3H]batrachotoxinin from rat sodium channel type 2A subunit expressed in CHO-CNa2A cells […]; assay type: cell-based
Mustela putorius furo [3] = experiment: Antiemetic activity against cisplatin-induced emesis in sc dosed ferrets; assay type: functional, organism-based; details: for ED90: Mustela putorius, sc, read-out: ED90
Summary of the method: (§1)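 Ferrets were given the test compound sc 30 min before cisplatin (10 mg/kg, ip). Retching and vomiting/gagging episodes were counted against vehicle control. Groups were n = 4–5, data are mean ± SEM, and Student's t-test was used. Results are given as ED90 (mg/kg, sc) or as % inhibition at the stated dose.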

[4] = Clearance in rat at 0.3 mg/kg, iv; assay type: ADME, organism-based; design: dose 0.3 mg/kg, route intravenous; details: in vivo
Summary of the method: (§2)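 Rats received 0.3 mg/kg iv. Plasma clearance, steady-state volume of distribution and half-life were derived from plasma levels.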

[5] = Volume of distribution at steady state in rat at 0.3 mg/kg, iv; assay type: ADME, organism-based; design: dose 0.3 mg/kg, route intravenous; details: in vivo, read-out: Vdss; summary of the method: as §2
[6] = Half life in rat at 0.3 mg/kg, iv; assay type: ADME, organism-based; design: dose 0.3 mg/kg, route intravenous; details: in vivo; summary of the method: as §2
[7] = Clearance in dog at 1 mg/kg, iv; assay type: ADME, organism-based, Canis lupus familiaris; design: dose 1 mg/kg, route intravenous; details: in vivo
Summary of the method: (§3)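 Dogs received 1 mg/kg iv. Plasma clearance, steady-state volume of distribution and half-life were derived.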

[8] = Volume of distribution at steady state in dog at 1 mg/kg, iv; assay type: ADME, organism-based, Canis lupus familiaris; design: dose 1 mg/kg, route intravenous; details: in vivo, read-out: Vdss; summary of the method: as §3
[9] = Half life in dog at 1 mg/kg, iv; assay type: ADME, organism-based, Canis lupus familiaris; design: dose 1 mg/kg, route intravenous; details: in vivo; summary of the method: as §3
Substance-P receptor = Substance-P receptor (Homo sapiens, UniProt P25103); experiment: Displacement of [3H]SP from NK1 receptor in human IM9 cells
Gerbillinae [10] = experiment: Inhibition of [Sar9, Met(O2)11]SP-induced foot tapping in sc dosed gerbil
CYP2D6 = CYP2D6 (Homo sapiens, UniProt P10635); experiment: (§4) Inhibition of human CYP2D6 at 5 uM; assay type: ADME
Mustela putorius furo [11] = experiment: Antiemetic activity against cisplatin-induced emesis in ferrets at 0.1 mg/kg, sc; assay type: functional; details: route subcutaneous; summary of the method: as §1
Gerbillinae [12] = experiment: Inhibition of [Sar9, Met(O2)11]SP-induced foot tapping in gerbil at 1 mg/kg, sc relative to CP-122721; details: dose 1 mg/kg, route subcutaneous
Gerbillinae [13] = experiment: Inhibition of [Sar9, Met(O2)11]SP-induced foot tapping in gerbil at 0.1 mg/kg, sc relative to CP-122721; details: for inhibition in vivo at 0.1 mg/kg / inhibition (INH): route subcutaneous, dose 0.1 mg/kg
Liver microsomes = experiment: Metabolic stability in human liver microsome assessed as ratio of half life between CYP2D6-deficient microsome and CYP2D6-deficient microsome with addition of exogenous CYP2D6; assay type: ADME
Summary of the method: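 Half-lives were measured in CYP2D6-deficient human liver microsomes with and without added exogenous CYP2D6. The value is the ratio of the half-life without CYP2D6 to the half-life with it.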

Cytochrome P450 2D6 [14] = target: T1, Cytochrome P450 2D6 (Homo sapiens, UniProt P10635); experiment: Binding affinity to human CYP2D6 using bufuralol as substrate; assay type: ADME
Mustela putorius furo [15] = experiment: Antiemetic activity against cisplatin-induced emesis in ferrets at 0.3 mg/kg, sc; assay type: functional; details: route subcutaneous; summary of the method: as §1
[16] = target: Substance-P receptor (Cavia porcellus) (UniProt P30547); experiment: Activity at NK1 receptor in po dosed guinea pig ureter assessed as capsaicin-induced plasma protein leakage; assay type: organism-based
Summary of the method: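 Guinea pigs were dosed orally. Capsaicin (30 µM) was given ip and caused plasma protein leakage in the ureter, taken as activation of peripheral NK1 receptors. Inhibition was measured across doses, and the ED50 was derived in mg/kg, po.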

[17] = Oral bioavailability in rat at 1 to 30 mg/kg; assay type: ADME, organism-based; details: in vivo
Summary of the method: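 Rats received 1–30 mg/kg orally as the hydrochloride salt dissolved in water. Oral bioavailability was determined against iv data.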

Cytochrome P450 2D6 [18] = target: T1, Cytochrome P450 2D6; experiment: as §4; assay type: ADME; details: 5 µM
Mustela putorius furo [19] = experiment: Antiemetic activity against cisplatin-induced emesis in ferrets at 1 mg/kg, sc; assay type: functional; details: route subcutaneous; summary of the method: as §1
[20] = Oral bioavailability in dog at 5 mg/kg; assay type: ADME, organism-based, Canis lupus familiaris; details: in vivo
Summary of the method: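 Dogs were dosed orally at 5 mg/kg as a water solution. Oral bioavailability was determined.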

[21] = substrate: COc1cc2c(cc1CN[C@H]1CCCN[C@H]1c1ccccc1)[C@](C)(C(F)(F)F)OCC2; experiment: Activity of CYP2D6 for hydroxylation in human liver microsomes; assay type: ADME, Microsome
[22] = substrate: COc1cc2c(cc1CN[C@H]1CCCN[C@H]1c1ccccc1)[C@](C)(C(F)(F)F)OCC2; experiment: Activity of CYP2D6 for N-dealkylation in human liver microsomes; assay type: ADME, Microsome

Substance-P receptor, sequence (P25103 whole entry): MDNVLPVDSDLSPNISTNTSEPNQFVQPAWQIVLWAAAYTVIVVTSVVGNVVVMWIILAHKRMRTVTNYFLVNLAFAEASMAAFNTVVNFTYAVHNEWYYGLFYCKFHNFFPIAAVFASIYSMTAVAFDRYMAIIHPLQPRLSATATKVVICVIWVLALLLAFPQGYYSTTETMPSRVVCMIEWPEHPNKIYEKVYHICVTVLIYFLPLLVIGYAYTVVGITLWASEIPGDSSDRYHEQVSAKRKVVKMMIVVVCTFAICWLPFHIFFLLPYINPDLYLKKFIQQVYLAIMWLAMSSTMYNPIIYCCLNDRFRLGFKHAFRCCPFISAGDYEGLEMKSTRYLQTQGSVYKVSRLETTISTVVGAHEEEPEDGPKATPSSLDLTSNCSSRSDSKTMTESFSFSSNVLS
Substance-P receptor (Cavia porcellus), sequence (P30547 whole entry): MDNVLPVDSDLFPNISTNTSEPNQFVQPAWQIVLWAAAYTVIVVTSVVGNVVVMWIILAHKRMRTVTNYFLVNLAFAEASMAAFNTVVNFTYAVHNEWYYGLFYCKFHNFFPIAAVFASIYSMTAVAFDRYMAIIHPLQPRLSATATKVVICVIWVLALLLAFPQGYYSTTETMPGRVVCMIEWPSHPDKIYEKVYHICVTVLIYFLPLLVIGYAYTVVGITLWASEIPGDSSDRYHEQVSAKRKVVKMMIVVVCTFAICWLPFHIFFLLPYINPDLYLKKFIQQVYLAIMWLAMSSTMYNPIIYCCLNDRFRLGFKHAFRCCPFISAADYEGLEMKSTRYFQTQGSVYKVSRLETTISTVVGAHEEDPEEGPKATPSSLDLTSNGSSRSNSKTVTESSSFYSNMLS
Sodium channel protein type 2 subunit alpha, sequence (P04775 whole entry): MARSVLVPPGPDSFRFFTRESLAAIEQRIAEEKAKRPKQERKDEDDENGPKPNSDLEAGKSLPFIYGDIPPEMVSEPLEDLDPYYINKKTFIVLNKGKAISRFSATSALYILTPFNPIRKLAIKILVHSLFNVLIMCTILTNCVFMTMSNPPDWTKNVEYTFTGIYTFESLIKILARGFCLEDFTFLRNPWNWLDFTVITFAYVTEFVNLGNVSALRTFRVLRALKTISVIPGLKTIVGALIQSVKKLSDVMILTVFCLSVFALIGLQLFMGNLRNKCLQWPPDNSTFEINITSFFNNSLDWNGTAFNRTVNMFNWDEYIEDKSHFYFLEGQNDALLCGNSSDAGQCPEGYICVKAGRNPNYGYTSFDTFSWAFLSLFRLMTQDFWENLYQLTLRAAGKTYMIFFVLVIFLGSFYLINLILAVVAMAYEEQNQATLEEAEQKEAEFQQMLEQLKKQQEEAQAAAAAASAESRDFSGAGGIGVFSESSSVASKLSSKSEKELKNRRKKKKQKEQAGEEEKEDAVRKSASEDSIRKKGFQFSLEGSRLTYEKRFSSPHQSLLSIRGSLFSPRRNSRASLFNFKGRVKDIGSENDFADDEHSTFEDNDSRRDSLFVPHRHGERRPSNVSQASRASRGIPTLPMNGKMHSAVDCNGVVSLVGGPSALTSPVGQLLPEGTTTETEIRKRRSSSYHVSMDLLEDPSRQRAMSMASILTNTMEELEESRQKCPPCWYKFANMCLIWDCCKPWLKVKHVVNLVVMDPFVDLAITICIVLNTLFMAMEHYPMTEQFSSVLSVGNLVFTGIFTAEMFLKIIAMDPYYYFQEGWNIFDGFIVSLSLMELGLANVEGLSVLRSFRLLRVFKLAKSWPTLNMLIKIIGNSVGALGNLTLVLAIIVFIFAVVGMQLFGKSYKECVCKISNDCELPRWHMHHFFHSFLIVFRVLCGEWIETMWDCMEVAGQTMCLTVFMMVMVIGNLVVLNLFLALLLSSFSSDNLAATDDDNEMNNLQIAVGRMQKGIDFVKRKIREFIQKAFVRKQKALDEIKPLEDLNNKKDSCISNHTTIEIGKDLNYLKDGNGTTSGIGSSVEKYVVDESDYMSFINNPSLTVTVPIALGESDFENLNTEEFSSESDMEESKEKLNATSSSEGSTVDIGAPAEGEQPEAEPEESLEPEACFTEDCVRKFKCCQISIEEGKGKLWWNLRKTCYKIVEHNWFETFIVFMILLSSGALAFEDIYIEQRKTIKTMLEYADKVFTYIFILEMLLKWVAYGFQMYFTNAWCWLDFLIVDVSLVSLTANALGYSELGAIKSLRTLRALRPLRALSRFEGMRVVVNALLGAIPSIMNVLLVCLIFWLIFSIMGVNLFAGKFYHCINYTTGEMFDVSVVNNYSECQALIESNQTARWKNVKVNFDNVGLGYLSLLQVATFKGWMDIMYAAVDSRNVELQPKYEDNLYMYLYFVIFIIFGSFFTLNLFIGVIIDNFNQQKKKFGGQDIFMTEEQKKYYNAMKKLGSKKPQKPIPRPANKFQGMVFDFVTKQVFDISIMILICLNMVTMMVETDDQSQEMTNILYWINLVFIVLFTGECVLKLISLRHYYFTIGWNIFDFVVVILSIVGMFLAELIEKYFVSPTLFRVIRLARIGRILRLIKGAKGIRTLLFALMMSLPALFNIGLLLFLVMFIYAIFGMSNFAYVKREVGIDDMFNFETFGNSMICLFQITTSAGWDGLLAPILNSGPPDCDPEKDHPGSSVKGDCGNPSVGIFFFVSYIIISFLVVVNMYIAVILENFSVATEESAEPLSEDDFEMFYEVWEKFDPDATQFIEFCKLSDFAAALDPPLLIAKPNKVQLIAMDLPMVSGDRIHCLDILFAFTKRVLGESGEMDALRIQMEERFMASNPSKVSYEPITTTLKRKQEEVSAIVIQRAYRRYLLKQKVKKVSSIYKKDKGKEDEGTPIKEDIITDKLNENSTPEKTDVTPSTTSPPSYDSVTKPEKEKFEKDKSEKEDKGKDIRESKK

COc1cc2c(cc1CN[C@H]1CCCN[C@H]1c1ccccc1)[C@](C)(C(F)(F)F)OCC2 [listing 1 of 2 here]
IC50 [1]: 164 nM
IC50 [2]: 48 nM
ED90 (Mustela putorius furo [3]): 0.07 mg/kg
clearance [4]: 11 mL/min/kg
Vd [5]: 7 L/kg
half-life [6]: 8.8 h
clearance [7]: 31.7 mL/min/kg
Vd [8]: 11 L/kg
half-life [9]: 3.8 h
IC50 (Substance-P receptor): < 0.1 nM
Ki (Substance-P receptor): 0.2 nM
ED50 (Gerbillinae [10]): 0.043 mg/kg

COc1ccc(C(C)(OC)C(F)(F)F)cc1CN[C@H]1CCCN[C@H]1c1ccccc1 (mixture of isomers)
inhibition at 5 µM (CYP2D6): 62.6%
inhibition in vivo at 0.1 mg/kg (Mustela putorius furo [11]): 15%
ED50 (Gerbillinae [10]): 0.11 mg/kg
inhibition in vivo at 1 mg/kg (Gerbillinae [12]; Gerbillinae, sc): 55%
inhibition in vivo at 0.1 mg/kg (Gerbillinae [13]; Gerbillinae, sc): 63%

COc1cc2c(cc1CN[C@H]1CCCN[C@H]1c1ccccc1)C(C)(C(F)(F)F)CCC2 (mixture of isomers; 21)
inhibition in vivo at 0.1 mg/kg (Mustela putorius furo [11]): 97%
Ratio (Liver microsomes): 1.8
Ki (Cytochrome P450 2D6 [14]): 120 nM
IC50 (Substance-P receptor): < 0.1 nM
inhibition (INH) (Gerbillinae [12]): 91%
inhibition (INH) (Gerbillinae [13]): 86%

COc1ccc(C(F)C(F)(F)F)cc1CN[C@H]1CCCN[C@H]1c1ccccc1 (mixture of isomers)
inhibition at 5 µM (CYP2D6): 46.6%
inhibition in vivo at 0.3 mg/kg (Mustela putorius furo [15]): 97%
inhibition in vivo at 0.1 mg/kg (Mustela putorius furo [11]): 97%
Ratio (Liver microsomes): 1.83
IC50 (Substance-P receptor): 0.7 nM
ED50 (Gerbillinae [10]): 0.16 mg/kg

COc1cc2c(cc1CN[C@H]1CCCN[C@H]1c1ccccc1)[C@](C)(C(F)(F)F)OCC2 [listing 2 of 2 here]
ED50 [16]: 0.005 mg/kg

COc1cc2c(cc1CN[C@H]1CCCN[C@H]1c1ccccc1)C(C(F)(F)F)OC2 (mixture of isomers)
inhibition at 5 µM (CYP2D6): 66.4%
inhibition in vivo at 0.1 mg/kg (Mustela putorius furo [11]): 99%
IC50 (Substance-P receptor): < 0.1 nM
% inhibition at 0.1 mg/kg (Gerbillinae [13]; Gerbillinae, sc): 84%

COc1cc2c(cc1CN[C@H]1CCCN[C@H]1c1ccccc1)[C@](C)(C(F)(F)F)OCC2.Cl.Cl
bioavailability [17]: < 1%

COc1cc2c(cc1CN[C@H]1CCCN[C@H]1c1ccccc1)C(C(F)(F)F)CC2 (mixture of isomers; 10)
inhibition (INH) (Cytochrome P450 2D6 [18]): 74.2%
ED100 (Mustela putorius furo [3]): 1 mg/kg
ED90 (Mustela putorius furo [3]): 0.12 mg/kg
inhibition in vivo at 1 mg/kg (Mustela putorius furo [19]): 100%
IC50 (Substance-P receptor): 0.9 nM
ED50 (Gerbillinae [10]): 0.11 mg/kg

COc1cc2c(cc1CN[C@H]1CCCN[C@H]1c1ccccc1)C(C)(C(F)(F)F)CCC2 (mixture of isomers; 20)
inhibition (INH) (Cytochrome P450 2D6 [18]): 42%
IC50 (Substance-P receptor): < 0.1 nM
inhibition (INH) (Gerbillinae [12]): 65%
inhibition (INH) (Gerbillinae [13]): 0%

COc1cc2c(cc1CN[C@H]1CCCN[C@H]1c1ccccc1)C(C)(C(F)(F)F)CCC2 (mixture of isomers; 22)
inhibition (INH) (Cytochrome P450 2D6 [18]): 90%
IC50 (Substance-P receptor): 0.34 nM
inhibition (INH) (Gerbillinae [12]): 87%
inhibition (INH) (Gerbillinae [13]): 26%

COc1cc2c(cc1CN[C@H]1CCCN[C@H]1c1ccccc1)C(C(F)(F)F)CCC2 (mixture of isomers; 17)
inhibition (INH) (Cytochrome P450 2D6 [18]): 76.5%
ED100 (Mustela putorius furo [3]): 1 mg/kg
ED90 (Mustela putorius furo [3]): 0.17 mg/kg
Ratio (Liver microsomes): 7.35
IC50 (Substance-P receptor): 0.5 nM
inhibition (INH) (Gerbillinae [12]): 77%
inhibition in vivo at 0.1 mg/kg (Gerbillinae [13]; Gerbillinae, sc): 55%

COc1cc2c(cc1CN[C@H]1CCCN[C@H]1c1ccccc1)[C@](C)(C(F)(F)F)OCC2.O
bioavailability [20]: 9.8%

COc1cc2c(cc1CN[C@H]1CCCN[C@H]1c1ccccc1)C(C)(C(F)(F)F)OC2 (mixture of isomers; 15)
inhibition (INH) (Cytochrome P450 2D6 [18]): 73%
ED100 (Mustela putorius furo [3]): 0.3 mg/kg
ED90 (Mustela putorius furo [3]): 0.05 mg/kg
Ratio (Liver microsomes): 2.1
Ki (Cytochrome P450 2D6 [14]): 660 nM
IC50 (Substance-P receptor): < 0.1 nM
inhibition (INH) (Gerbillinae [12]): 77%

COc1cc2c(cc1CN[C@H]1CCCN[C@H]1c1ccccc1)C(C)(C(F)(F)F)OC2 (mixture of isomers; 16)
inhibition (INH) (Cytochrome P450 2D6 [18]): 81%
inhibition in vivo at 0.3 mg/kg (Mustela putorius furo [15]): 99%
IC50 (Substance-P receptor): 0.16 nM
inhibition (INH) (Gerbillinae [12]): 94%
inhibition (INH) (Gerbillinae [13]): 87%

B1: Cytochrome P450 2D6 (Homo sapiens) (protein)
chain: MGLEALVPLAVIVAIFLLLVDLMHRRQRWAARYPPGPLPLPGLGNLLHVDFQNTPYCFDQLRRRFGDVFSLQLAWTPVVVLNGLAAVREALVTHGEDTADRPPVPITQILGFGPRSQGVFLARYGPAWREQRRFSVSTLRNLGLGKKSLEQWVTEEAACLCAAFANHSGRPFRPNGLLDKAVSNVIASLTCGRRFEYDDPRFLRLLDLAQEGLKEESGFLREVLNAVPVLLHIPALAGKVLRFQKAFLTQLDELLTEHRMTWDPAQPPRDLTEAFLAEMEKAKGNPESSFNDENLRIVVADLFSAGMVTTSTTLAWGLLLMILHPDVQRRVQQEIDDVIGQVRRPEMGDQAHMPYTTAVIHEVQRFGDIVPLGVTHMTSRDIEVQGFRIPKGTTLITNLSSVLKDEAVWEKPFRFHPEHFLDAQGHFVKPEAFLPFSAGRRACLGEPLARMELFLFFTSLLQHFSFSVPTGQPRPSHHGVFAFLVSPSPYELCAVPR
Km [21]: 16.6 µM
Km [22]: 2.3 µM
